Results on five compounds are retold here after ChEMBL document CHEMBL1212832, “Antiprotozoal steroidal saponins from the marine sponge Pandaros acanthifolium” (J Nat Prod, 2010).

One data set relates to L6. The experiment in a line: Cytotoxicity against rat L6 cells after 72 hrs by Alamar blue assay. Type of data set: cell-based. The following applies: l6, 72 h. An outline of the steps:
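4 × 10^4 L6 cells per well in RPMI 1640 with 10% FBS and L-glutamine, exposed 72 h to seven 3-fold dilutions (90–0.12 µg/mL). Resazurin (Alamar Blue) added for 2 h, fluorescence read at ex 536/em 588 nm.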
(In general: The colour change of resazurin is a common sign of viable cells or microbes.)

Data set [1] deals with Leishmania donovani. The data set can be described thus: Antileishmanial activity against Leishmania donovani (MHOM/ET/67/L82) amastigotes after 72 hrs. In kind it is functional, organism-based. The following applies: MHOM/ET/67/L82, 72 h.
A further data set concerns Plasmodium falciparum. The experiment in a line: Antimalarial activity against chloroquine and pyrimethamine-resistant Plasmodium falciparum K1 assessed as inhibition of [3H]hypoxanthine incorporation after 48 hrs by scintillation counting. Type of data set: functional, organism-based. In short, it runs like this: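 K1 strain (chloroquine- and pyrimethamine-resistant) cultured in RPMI 1640 with 5% Albumax II, 0.2% w/v glucose, 0.03% L-glutamine. Two-fold dilution series from DMSO stocks, final DMSO ≤0.25%. 48 h at 37 °C, then 0.1 µCi [3H]-hypoxanthine added and incubated 24 h more. Freeze-stopped at -80 °C, harvested onto glass fiber filters, scintillation counted. IC50 calculated. Chloroquine as standard.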

For a further data set, the system named is Trypanosoma cruzi. The data set can be described thus: Trypanocidal activity against trypomastigote form of Trypanosoma cruzi Tulahuen infected in rat L6 cells after 96 hrs. The conditions noted are these: L6, 96 h. In kind it is functional, organism-based. In short, it runs like this: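 L6 cells seeded at 2000 per well in RPMI 1640 with 10% FBS, 2 mM L-glutamine; after 24 h, 5000 trypomastigotes of the LacZ-expressing C2C4 line added. After 48 h, medium replaced with seven 3-fold dilutions (90–0.12 µg/mL) for 96 h.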

The subject of data set [2] is Trypanosoma brucei rhodesiense. The data set can be described thus: Trypanocidal activity against Trypanosoma brucei rhodesiense STIB 900 after 72 hrs. Type of data set: functional, organism-based. The conditions noted are these: STIB 900, 72 h. An outline of the steps: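 Bloodstream forms (10^4 per well) in MEM with 25 mM HEPES, extra glucose, non-essential amino acids, 2-mercaptoethanol, pyruvate and 15% heat-inactivated horse serum; seven 3-fold dilutions from 90 to 0.12 µg/mL, 72 h at 37 °C, 5% CO2. Resazurin added for 2–4 h, fluorescence at ex 536/em 588 nm; melarsoprol as standard.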

Data set [3] has as its target T1, 3-oxoacyl-acyl-carrier protein reductase (Plasmodium falciparum) (UniProt Q965D6).
T1 sequence (whole entry): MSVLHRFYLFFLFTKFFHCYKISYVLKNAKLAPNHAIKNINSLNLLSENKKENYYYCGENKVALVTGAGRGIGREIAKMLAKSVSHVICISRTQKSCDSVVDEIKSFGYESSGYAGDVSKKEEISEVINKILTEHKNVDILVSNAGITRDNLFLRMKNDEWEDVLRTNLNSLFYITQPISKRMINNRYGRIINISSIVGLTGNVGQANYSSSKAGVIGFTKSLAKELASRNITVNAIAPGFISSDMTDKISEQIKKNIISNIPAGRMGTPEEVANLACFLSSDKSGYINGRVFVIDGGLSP
The experiment in a line: Inhibition of Plasmodium falciparum recombinant FabG at 20 ug/mL by spectrophotometric analysis.

The nature of data set [4]: Inhibition of Plasmodium falciparum recombinant FabI at 20 ug/mL by spectrophotometric analysis.
Data set [5] concerns the target T2, Fatty acid synthase (Plasmodium falciparum) (UniProt Q965D7).
T2 sequence (whole entry): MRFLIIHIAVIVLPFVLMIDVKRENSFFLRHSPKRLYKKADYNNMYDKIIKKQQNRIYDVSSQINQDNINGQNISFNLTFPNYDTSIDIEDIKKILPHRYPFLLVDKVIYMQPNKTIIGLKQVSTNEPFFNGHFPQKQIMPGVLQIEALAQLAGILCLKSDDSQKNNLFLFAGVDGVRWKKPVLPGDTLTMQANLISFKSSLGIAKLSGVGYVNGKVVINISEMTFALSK
The data set can be described thus: Inhibition of Plasmodium falciparum recombinant FabZ at 20 ug/mL by spectrophotometric analysis.

For data set [6], the system named is Leishmania donovani. The data set can be described thus: Ratio of miltefosine IC50 to compound IC50 for Leishmania donovani (MHOM/ET/67/L82) amastigotes.

The source made the active and inactive calls. The calls are words filed in the database; no cut-off is given here.

For orientation: IC50 means the concentration that gives 50% inhibition. Take `C=C(C(=O)C[C@@H](C)C1=C(O)C(=O)[C@@H]2C3=C(CC[C@]12C)[C@@]1(C)CC[C@H](O[C@@H]2O[C@H](C(=O)OC)[C@@H](O)[C@H](O[C@@H]4OC[C@@H](O)[C@H](O)[C@H]4O)[C@H]2O)C[C@@H]1CC3)C(C)C` [METHYL ESTER PANDAROSIDE E]: the Activity in the data set on L6 was determined as 76.9 µM. The IC50 in the data set on Leishmania donovani [1] stood at 41.3 µM; with Plasmodium falciparum, 5.9 µM; with Trypanosoma cruzi, 61.9 µM; in data set [2], 14.3 µM. For the same compound, the result in data set [3], in data set [4] and in data set [5] was inactive.
`CC(C)CC(=O)C[C@@H](C)C1=C(O)C(=O)[C@@H]2[C@@H]3CC[C@H]4C[C@@H](O[C@@H]5O[C@H](C(=O)O)[C@@H](O)[C@H](O)[C@H]5O[C@@H]5O[C@H](CO)[C@@H](O)[C@H](O)[C@H]5O)CC[C@]4(C)[C@H]3CC[C@]12C` [PANDAROSIDE C] registered an Activity in the data set with L6 of over 120 µM. Also, the 50% inhibitory concentration (IC50) with Leishmania donovani [1] was over 120 µM; with Plasmodium falciparum, over 25 µM; in the data set on Trypanosoma cruzi it was over 120 µM; in data set [2] it was 66.4 µM. The outcome in [3], in [4] and in [5] was inactive.
Consider `CC[C@@H](C(=O)C[C@@H](C)C1=C(O)C(=O)[C@@H]2C3=CC[C@H]4C[C@@H](O[C@@H]5O[C@H](C(=O)OC)[C@@H](O)[C@H](O[C@@H]6OC[C@@H](O)[C@H](O)[C@H]6O)[C@H]5O)CC[C@]4(C)[C@H]3CC[C@]12C)C(C)C` [METHYL ESTER PANDAROSIDE G], for which the Activity in the data set on L6 was found to be 0.22 µM. Also, the IC50 in the data set with Leishmania donovani [1] was determined as 0.051 µM; with Plasmodium falciparum, 0.39 µM; with Trypanosoma cruzi it was 0.77 µM; in [2], 0.038 µM. In addition, the outcome in data set [3], in data set [4] and in [5] was inactive. Also, the “Ratio IC50” value with Leishmania donovani [6] is recorded as 10.
With `C=C(C(=O)C[C@@H](C)C1=C(O)C(=O)[C@@H]2C3=C(CC[C@]12C)[C@@]1(C)CC[C@H](O[C@@H]2O[C@H](C(=O)O)[C@@H](O)[C@H](O[C@@H]4OC[C@@H](O)[C@H](O)[C@H]4O)[C@H]2O)C[C@@H]1CC3)C(C)C` [PANDAROSIDE E], in the data set with L6, the Activity was determined as 40.9 µM. The half-inhibitory concentration (IC50) was 15.9 µM with Leishmania donovani [1], 13.8 µM in the data set on Plasmodium falciparum, 71.6 µM in the data set with Trypanosoma cruzi and 9.4 µM in [2]. For the same compound, the outcome in data set [3], in data set [4] and in [5] was inactive.
As for `CC[C@@H](C(=O)C[C@@H](C)C1=C(O)C(=O)[C@@H]2[C@@H]3CC[C@H]4C[C@@H](O[C@@H]5O[C@H](C(=O)OC)[C@@H](O)[C@H](O)[C@H]5O[C@@H]5O[C@H](CO)[C@@H](O)[C@H](O)[C@H]5O)CC[C@]4(C)[C@H]3CC[C@]12C)C(C)C` [METHYL ESTER PANDAROSIDE A], the Activity in the data set with L6 is over 120 µM. Besides, the half-inhibitory concentration (IC50) in the data set on Leishmania donovani [1] was 66.3 µM; in the data set with Plasmodium falciparum, over 25 µM; in the data set with Trypanosoma cruzi, over 120 µM; in [2], 114 µM. Also, the result in data set [3], in [4] and in [5] was inactive.
